Experimental data published in ChEMBL document CHEMBL1137351, “Discovery of conformationally constrained tetracyclic compounds as potent hepatitis C virus NS5B RNA polymerase inhibitors” (J Med Chem, 2006).

Assays:
Caco-2 [1] = experiment: (§1) Permeability across Caco-2 cells; type: ADME, cell-based; details: human
Caco-2 [2] = experiment: Cytotoxicity against Caco-2 cells; type: functional; details: Homo sapiens
Huh-5-2 [3] = experiment: Inhibition of replication of HCV 1b BK RNA in Huh5-2 cells in presence of 10% fetal calf serum; type: functional, cell-based, Hepacivirus hominis; details: Homo sapiens, genotype 1b BK
How it was run: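 Huh-5-2 cells carrying the HCV replicon, assayed in medium with 10% FCS. EC50 is the mean of three independent experiments, with standard deviations within 30% of the mean.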

[4] = target: RNA-directed RNA polymerase (Hepacivirus hominis, UniProt O39930); experiment: Inhibition of HCV NS5B RNA polymerase
[5] = as §1; type: ADME, cell-based; details: human, read-out: permeability
Huh-5-2 [6] = experiment: Inhibition of replication of HCV 1b BK RNA in Huh5-2 cells in presence of 10% fetal calf serum and 4% human serum albumin; type: functional, cell-based, Hepacivirus hominis; details: genotype 1b BK
How it was run: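 Huh-5-2 replicon cells in medium with 10% FCS plus 4% human serum albumin. EC50 is the average of two experiments.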

Chain of RNA-directed RNA polymerase (O39930 whole entry): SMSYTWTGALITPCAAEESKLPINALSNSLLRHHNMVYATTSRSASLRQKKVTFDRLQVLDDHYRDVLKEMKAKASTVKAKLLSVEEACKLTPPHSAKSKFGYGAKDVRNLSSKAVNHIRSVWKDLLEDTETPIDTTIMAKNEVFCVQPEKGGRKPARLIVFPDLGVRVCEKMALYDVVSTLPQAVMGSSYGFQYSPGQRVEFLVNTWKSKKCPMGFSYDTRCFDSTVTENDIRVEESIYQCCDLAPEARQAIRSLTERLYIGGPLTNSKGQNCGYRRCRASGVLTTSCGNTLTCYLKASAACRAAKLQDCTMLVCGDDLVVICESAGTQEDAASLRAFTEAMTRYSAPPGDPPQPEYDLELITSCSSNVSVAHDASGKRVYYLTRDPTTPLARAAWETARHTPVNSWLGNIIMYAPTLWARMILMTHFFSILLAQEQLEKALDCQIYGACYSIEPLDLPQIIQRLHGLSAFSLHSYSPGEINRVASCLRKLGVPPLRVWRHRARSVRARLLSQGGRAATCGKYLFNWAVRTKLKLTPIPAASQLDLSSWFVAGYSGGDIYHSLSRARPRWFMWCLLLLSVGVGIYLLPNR

Activity (Caco-2 [1])	EC50 (Huh-5-2 [3]) [nM]	IC50 [4] [nM]	Papp [5] [×10⁻⁶ cm/s]	EC50 (Huh-5-2 [6]) [nM]	Compound	CC50 (Caco-2 [2]) [nM]
Active	1100	120	–	–	CC(=O)N1CCn2c(c(C3CCCCC3)c3ccc(C(=O)O)cc32)-c2ccccc21	> 20000
–	–	120	–	–	Cn1c(-c2ccc(OCc3ccccc3)cc2)c(C2CCCCC2)c2ccc(C(=O)O)cc21	–
–	3000	77	–	–	O=C(O)c1ccc2c(C3CCCCC3)c3n(c2c1)CCCc1ccccc1-3	–
–	1400	38	–	–	O=C(O)c1ccc2c(C3CCCCC3)c3n(c2c1)CCSc1ccccc1-3	–
–	570	21	55.9	> 10000	Cl.O=C(O)c1ccc2c(C3CCCCC3)c3n(c2c1)CCNc1ccccc1-3	> 20000
Active	310	26	–	–	O=C(O)c1ccc2c(C3CCCCC3)c3n(c2c1)CCN(CCc1ccccc1)c1ccccc1-3	> 20000
–	35	9	18.6	84	Cl.Cl.O=C(O)c1ccc2c(C3CCCCC3)c3n(c2c1)CCN(CCN1CCCCC1)c1ccccc1-3	> 20000
–	53	18	19.2	200	CN(C)CCN1CCn2c(c(C3CCCCC3)c3ccc(C(=O)O)cc32)-c2ccccc21.Cl.Cl	> 20000
–	> 10000	210	–	–	O=C(O)c1ccc2c(C3CCCCC3)c3n(c2c1)Cc1ccccc1-3	–
–	860	26	–	–	O=C(O)c1ccc2c(C3CCCCC3)c3n(c2c1)CCOc1ccccc1-3	–
–	6000	140	–	–	O=C(O)c1ccc2c(C3CCCCC3)c3n(c2c1)CCc1ccccc1-3	–
Active	1500	36	–	–	CC(C)N1CCn2c(c(C3CCCCC3)c3ccc(C(=O)O)cc32)-c2ccccc21	> 20000
–	210	24	51.9	4300	CN(C)C(=O)CN1CCn2c(c(C3CCCCC3)c3ccc(C(=O)O)cc32)-c2ccccc21	> 20000
–	–	17	–	–	O=C(O)c1ccc2c(C3CCCCC3)c3n(c2c1)CCOc1cc(OCc2ccccc2)ccc1-3	–
Active	590	19	–	6500	CN1CCn2c(c(C3CCCCC3)c3ccc(C(=O)O)cc32)-c2ccccc21	> 20000
–	4200	140	–	–	O=C(O)c1ccc2c(C3CCCCC3)c3n(c2c1)COc1ccccc1-3	–
Active	550	41	–	–	O=C(O)c1ccc2c(C3CCCCC3)c3n(c2c1)CCN(Cc1ccccc1)c1ccccc1-3	> 20000
